Reference: ChEMBL document CHEMBL4052815, “Amphiphilic Modulation of Glycosylated Antitumor Ether Lipids Results in a Potent Triamino Scaffold against Epithelial Cancer Cell Lines and BT474 Cancer Stem Cells” (J Med Chem, 2017)
Activity calls are given as the source filed them. The calls are words filed in the database; no cut-off is given here.

Tests used:
[1] = tested on: JIMT-1; test: Cytotoxicity against human JIMT1 cells assessed as decrease in cell viability after 48 hrs by MTS assay; type: functional; conditions: JIMT-1, 48 h
Method in brief: (§1)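 Cells grown at 37 °C, 5% CO2, with 10% FBS and penicillin/streptomycin: MDA-MB-231, JIMT1 and DU145 in DMEM, PC3 in F12K, BT474 in Hybricare, MiaPaCa2 in DMEM plus 2.5% horse serum. Cells (7500–9000/well) were plated for 24 h, then exposed to 0–20 µM for 48 h. MTS was added for 1–4 h and OD490 read, blank-subtracted, relative to vehicle. CC50 was read from plots; mean ± SD, six independent determinations.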

[2] = tested on: MDA-MB-231; test: Cytotoxicity against human MDA-MB-231 cells assessed as decrease in cell viability after 48 hrs by MTS assay; type: functional; conditions: MDA-MB-231, 48 h; method in brief: as §1
[3] = tested on: BT-474; test: Cytotoxicity against human BT474 cells assessed as decrease in cell viability after 48 hrs by MTS assay; type: functional; conditions: BT-474, 48 h; method in brief: as §1
[4] = tested on: MIA PaCa-2; test: Cytotoxicity against human MIAPaCa2 cells assessed as decrease in cell viability after 48 hrs by MTS assay; type: functional; conditions: MIA PaCa-2, 48 h; method in brief: as §1
[5] = tested on: DU-145; test: Cytotoxicity against human DU145 cells assessed as decrease in cell viability after 48 hrs by MTS assay; type: functional; conditions: DU-145, 48 h; method in brief: as §1
[6] = tested on: PC-3; test: Cytotoxicity against human PC3 cells assessed as decrease in cell viability after 48 hrs by MTS assay; type: functional; conditions: PC-3, 48 h; method in brief: as §1
[7] = tested on: BT-474; test: Cytotoxicity against human BT474 cells assessed as cell viability at 4 to 10 uM after 48 hrs by MTS assay relative to control; type: functional; method in brief: as §1
[8] = tested on: PC-3; test: Cytotoxicity against human PC3 cells assessed as cell viability at 4 to 10 uM after 48 hrs by MTS assay relative to control; type: functional; method in brief: as §1
[9] = tested on: MIA PaCa-2; test: Cytotoxicity against human MIAPaCa2 cells assessed as cell viability at 4 to 10 uM after 48 hrs by MTS assay relative to control; type: functional; method in brief: as §1
[10] = tested on: JIMT-1; test: Cytotoxicity against human JIMT1 cells assessed as cell viability at 4 to 10 uM after 48 hrs by MTS assay relative to control; type: functional; method in brief: as §1
[11] = tested on: DU-145; test: Cytotoxicity against human DU145 cells assessed as cell viability at 4 to 10 uM after 48 hrs by MTS assay relative to control; type: functional; method in brief: as §1
[12] = tested on: MDA-MB-231; test: Cytotoxicity against human MDA-MB-231 cells assessed as cell viability at 4 to 10 uM after 48 hrs by MTS assay relative to control; type: functional; method in brief: as §1
[13] = tested on: MDA-MB-453; test: Cytotoxicity against human MDA-MB-453 cells assessed as decrease in cell viability at 6 uM after 48 hrs by MTS assay relative to control; type: functional
[14] = tested on: MDA-MB-468; test: Cytotoxicity against human MDA-MB-468 cells assessed as decrease in cell viability at 6 uM after 48 hrs by MTS assay relative to control; type: functional
[15] = tested on: MDA-MB-231; test: Cytotoxicity against human MDA-MB-231 cells assessed as decrease in cell viability at 6 uM after 48 hrs by MTS assay relative to control; type: functional
[16] = tested on: BT-549; test: Cytotoxicity against human BT549 cells assessed as decrease in cell viability at 6 uM after 48 hrs by MTS assay relative to control; type: functional
[17] = tested on: Hs-578T; test: Cytotoxicity against human Hs 578T cells assessed as decrease in cell viability at 6 uM after 48 hrs by MTS assay relative to control; type: functional
[18] = Cytotoxicity against human U87 cells assessed as cell viability at 4 to 8 uM after 48 hrs by MTS assay relative to control; type: functional, U-87MG ATCC
Method in brief: (§2)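 Exponentially growing cells (7500–9000/well) were seeded for 24 h, then given compound at 0–20 µM for a further 48 h. MTS reagent (20% v/v) was added for 1–4 h and OD490 read. Blanks were cell-free media wells, and viability was expressed relative to vehicle controls. CC50 was read from viability plots; mean ± SD of six independent determinations.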

[19] = tested on: U-251; test: Cytotoxicity against human U251 cells assessed as cell viability at 4 to 8 uM after 48 hrs by MTS assay relative to control; type: functional; method in brief: as §2
[20] = tested on: A2780S; test: Cytotoxicity against human A2780S cells assessed as cell viability at 4 to 8 uM after 48 hrs by MTS assay relative to control; type: functional; method in brief: as §2
[21] = Cytotoxicity against human A2780C/P cells assessed as cell viability at 4 to 8 uM after 48 hrs by MTS assay relative to control; type: functional; method in brief: as §2
[22] = tested on: MDA-MB-453; test: Cytotoxicity against human MDA-MB-453 cells assessed as decrease in cell viability after 48 hrs by MTS assay; type: functional; conditions: MDA-MB-453, 48 h
[23] = tested on: MDA-MB-468; test: Cytotoxicity against human MDA-MB-468 cells assessed as decrease in cell viability after 48 hrs by MTS assay; type: functional; conditions: MDA-MB-468, 48 h
[24] = tested on: BT-549; test: Cytotoxicity against human BT549 cells assessed as decrease in cell viability after 48 hrs by MTS assay; type: functional; conditions: BT-549, 48 h
[25] = tested on: Hs-578T; test: Cytotoxicity against human Hs 578T cells assessed as decrease in cell viability after 48 hrs by MTS assay; type: functional
[26] = Cytotoxicity against human U87 cells assessed as decrease in cell viability after 48 hrs by MTS assay; type: functional, U-87MG ATCC; conditions: U-87 MG; method in brief: as §2
[27] = tested on: U-251; test: Cytotoxicity against human U251 cells assessed as decrease in cell viability after 48 hrs by MTS assay; type: functional; conditions: U-251, 48 h; method in brief: as §2
[28] = tested on: A2780S; test: Cytotoxicity against human A2780S cells assessed as decrease in cell viability after 48 hrs by MTS assay; type: functional; method in brief: as §2
[29] = Cytotoxicity against human A2780C/P cells assessed as decrease in cell viability after 48 hrs by MTS assay; type: functional; method in brief: as §2
[30] = tested on: BT-474; test: Induction of disintegration of human BT474 cancer stem cell spheroids at 7.5 uM after 3 days by microscopic method; type: functional, cell-based
Method in brief: (§3)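 BT474 stem-cell spheroids (ALDH1-sorted, formed over 6 days in Mammocult on ultra-low adhesion plates) exposed to 0, 7.5 or 20 µM for 3 days. Integrity was judged by light microscopy at ×10 against untreated spheroid wells.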

[31] = tested on: BT-474; test: Induction of disintegration of human BT474 cancer stem cell spheroids at 20 uM after 3 days by microscopic method; type: functional, cell-based; method in brief: as §3
[32] = tested on: DU-145; test: Cytotoxicity against human DU145 cells assessed as decrease in cell viability at 2 to 8 uM in presence of pan-caspase inhibitor Q-VD-OPh after 48 hrs by MTS assay; type: functional, cell-based
Method in brief: (§4)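 DU145 or JIMT1 cells seeded for 24 h, then given 40 µM pan-caspase inhibitor along with varying compound concentrations. Incubation continued 48 h, then MTS (20% v/v) for 1–4 h, OD490 read. Values are blank-subtracted and relative to vehicle controls; mean ± SD.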

[33] = tested on: JIMT-1; test: Cytotoxicity against human JIMT1 cells assessed as decrease in cell viability at 2 to 8 uM in presence of pan-caspase inhibitor Q-VD-OPh after 48 hrs by MTS assay; type: functional, cell-based; method in brief: as §4
[34] = tested on: DU-145; test: Induction of morphological changes in human DU145 cells at 6 uM after 4 hrs by bright field microscopic method; type: functional, cell-based
Method in brief: (§5)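 DU145 and JIMT1 grown in DMEM with 10% FBS and antibiotics, plated 24 h, then given 4–6 µM for 5–6 h (legend: 4 h). Ethidium homodimer-1 was added at 2 µM final, and cells were examined by bright-field and fluorescence microscopy at ×20. Controls: untreated cells, and 0.01% Triton X-100 for 10 min.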

[35] = tested on: JIMT-1; test: Induction of morphological changes in human JIMT1 cells at 6 uM after 4 hrs by bright field microscopic method; type: functional, cell-based; method in brief: as §5
[36] = tested on: DU-145; test: Membranolytic activity in human DU145 cells at 6 uM after 4 hrs by ethidium homodimer-1 staining-based fluorescence microscopic method; type: functional, cell-based; method in brief: as §5
[37] = tested on: JIMT-1; test: Membranolytic activity in human JIMT1 cells at 6 uM after 4 hrs by ethidium homodimer-1 staining-based fluorescence microscopic method; type: functional, cell-based; method in brief: as §5
[38] = Ratio of compound concentration showing <20% hemolysis in ovine erythrocytes to CC50 for human BT474 cells
[39] = tested on: BT-474; test: Cytotoxicity against human BT474 cancer stem cell spheroids assessed as decrease in cell viability at 2 to 10 uM after 3 days by MTS assay
[40] = tested on: BT-474; test: Cytotoxicity against human BT474 cancer stem cell spheroids assessed as cell viability at 20 uM after 3 days by MTS assay relative to control; conditions: BT-474, 72 h
[41] = tested on: BT-474; test: Cytotoxicity against human BT474 cancer stem cell spheroids assessed as cell viability at 10 uM after 3 days by MTS assay relative to control; conditions: BT-474, 72 h

CCCCCCCCCCCCCCCCOC[C@H](CO[C@@H]1O[C@H](CNCCCCCCCCCCCCN)[C@@H](O)[C@H](O)[C@H]1N)OC
CC50 [1]: 3400 nM | CC50 [2]: 1500 nM | CC50 [3]: 1600 nM | CC50 [4]: 4000 nM | CC50 [5]: 3800 nM | CC50 [6]: 2000 nM | Activity [7]: 0% | Activity [8]: 0% | Activity [9]: 0% | Activity [10]: 0% | Activity [11]: 0% | Activity [12]: 0% | Activity [13]: >95% | Activity [14]: >95% | Activity [15]: >95% | Activity [16]: >95% | Activity [17]: >95% | Activity [18]: 0% | Activity [19]: 0% | Activity [20]: 0% | Activity [21]: 0% | CC50 [22]: 4000 nM | CC50 [23]: 2000 nM | CC50 [24]: 2500 nM | CC50 [25]: 1800 nM | CC50 [26]: 2500 nM | CC50 [27]: 2600 nM | CC50 [28]: 2400 nM | CC50 [29]: 3800 nM | Activity [30]: Active | Activity [31]: Active | Activity [32]: Active | Activity [33]: Active | Activity [34]: Active | Activity [35]: Active | Activity [36]: inactive | Activity [37]: inactive | Ratio [38]: 15 | Activity [39]: Active | viability at 20 µM [40]: 0% | viability at 10 µM [41]: 2%
